Activity calls are given as the source filed them. The calls are words filed in the database; no cut-off is given here.
Experiments:
[1] = tested on: Radical scavenging activity; assay: Antioxidant activity assessed as DPPH free radical scavenging activity at 100 uM after 20 mins by spectrophotometric analysis; format: functional
Summary of the method: (§1)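 0.05 mM DPPH in absolute ethanol mixed with an equal volume of compound in DMSO (final 100 μM). Shaken and left 20 or 60 min, then absorbance read at 517 nm and percent activity calculated. Three replicates, averaged.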

[2] = tested on: Radical scavenging activity; assay: Antioxidant activity assessed as DPPH free radical scavenging activity at 100 uM after 60 mins by spectrophotometric analysis; format: functional; summary of the method: as §1
[3] = Antioxidant activity assessed as inhibition of AAPH-induced linoleic acid lipid peroxidation by measuring conjugated diene hydroperoxide level; format: functional; set-up: concentration or dose not given beside the values; conditions: dose or concentration not given here
Summary of the method: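 Linoleic acid sodium salt (10 μL of 16 mM) in 0.05 M phosphate buffer pH 7.4 at 37 °C. Oxidation started under air with 50 μL of 40 mM AAPH. Conjugated diene hydroperoxide formation followed as absorbance rise at 234 nm; control contains the same DMSO level. At least triplicate.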

[4] = tested on: Respiratory syncytial virus; assay: Antiviral activity against RSV infected in human cervix carcinoma cells assessed as inhibition of virus-induced cytopathic effect at 0.32 to 100 uM; format: functional, organism-based
Summary of the method: (§2)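 Confluent cell cultures were infected with 100 CCID50 of virus in the presence of test compound at 100, 40, 8, 1.6 and 0.32 μM. Cytopathic effect was scored once it was complete in untreated infected controls.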

Coxsackievirus B4 [5] = assay: Antiviral activity against Coxsackievirus B4 infected in human cervix carcinoma cells assessed as inhibition of virus-induced cytopathic effect at 0.32 to 100 uM; format: functional, organism-based; summary of the method: as §2
CCRF-CEM = assay: Cytostatic activity against human CEM cells after 3 days by coulter counter analysis; format: functional, cell-based; conditions: 72 h
Summary of the method: (§3)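 300,000–500,000 cells/ml mixed 1:1 with compound dilutions and incubated at 37 °C for 2 days (L1210) or 3 days (CEM, HeLa). Cell number counted with a Coulter counter; HeLa trypsinized before counting.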

HeLa = assay: Cytostatic activity against human HeLa cells after 3 days by coulter counter analysis; format: functional, cell-based; conditions: 72 h; summary of the method: as §3
HCT-116 = assay: Cytostatic activity against human HCT116 cells after 72 hrs by MTT assay; format: functional, cell-based; conditions: HCT-116, 72 h
Summary of the method: (§4)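 Monolayers in DMEM with 10% FBS, 2 mM L-glutamine and penicillin/streptomycin, 37 °C, 5% CO2. Seeded at 1–3 × 10^4 cells/ml, then compound added in tenfold dilutions (10⁻⁸–10⁻⁴ M) for 72 h. MTT read at 570 nm; percent growth taken against time-zero and untreated controls. IC50 by linear regression; quadruplicate, at least two experiments.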

MCF7 = assay: Cytostatic activity against human MCF7 cells after 72 hrs by MTT assay; format: functional, cell-based; conditions: MCF7, 72 h; summary of the method: as §4
NCI-H460 = assay: Cytostatic activity against human NCI-H460 cells after 72 hrs by MTT assay; format: functional, cell-based; conditions: NCI-H460, 72 h; summary of the method: as §4
Human alphaherpesvirus 1 = assay: Antiviral activity against HSV1 KOS infected in human lung fibroblast assessed as inhibition of virus-induced cytopathic effect at 0.32 to 100 uM; format: functional, organism-based; summary of the method: as §2
Human alphaherpesvirus 2 = assay: Antiviral activity against HSV2 G infected in human lung fibroblast assessed as inhibition of virus-induced cytopathic effect at 0.32 to 100 uM; format: functional, organism-based; conditions: strain G; summary of the method: as §2
Vaccinia virus = assay: Antiviral activity against Vaccinia virus infected in human lung fibroblast assessed as inhibition of virus-induced cytopathic effect at 0.32 to 100 uM; format: functional, organism-based; conditions: Orthopoxvirus vaccinia
[6] = tested on: Vesicular stomatitis virus; assay: Antiviral activity against VSV infected in human lung fibroblast assessed as inhibition of virus-induced cytopathic effect at 0.32 to 100 uM; format: functional, organism-based
Human respirovirus 3 = assay: Antiviral activity against Parainfluenza virus 3 infected in african green monkey Vero cells assessed as inhibition of virus-induced cytopathic effect at 0.32 to 100 uM; format: functional, organism-based; summary of the method: as §2
[7] = tested on: Mammalian orthoreovirus 1; assay: Antiviral activity against Reovirus-1 infected in african green monkey Vero cells assessed as inhibition of virus-induced cytopathic effect at 0.32 to 100 uM; format: functional, organism-based; summary of the method: as §2
Sindbis virus = assay: Antiviral activity against Sindbis virus infected in african green monkey Vero cells assessed as inhibition of virus-induced cytopathic effect at 0.32 to 100 uM; format: functional, organism-based; summary of the method: as §2
Coxsackievirus B4 [8] = assay: Antiviral activity against Coxsackievirus B4 infected in african green monkey Vero cells assessed as inhibition of virus-induced cytopathic effect at 0.32 to 100 uM; format: functional, organism-based; summary of the method: as §2
Punta Toro virus = assay: Antiviral activity against Punta Toro virus infected in african green monkey Vero cells assessed as inhibition of virus-induced cytopathic effect at 0.32 to 100 uM; format: functional, organism-based; summary of the method: as §2
[9] = tested on: Vesicular stomatitis virus; assay: Antiviral activity against Vesicular stomatitis virus infected in human cervix carcinoma cells assessed as inhibition of virus-induced cytopathic effect at 0.32 to 100 uM; format: functional, organism-based
Summary of the method: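 Confluent human cervix carcinoma (HeLa) cultures received 100 CCID50 of VSV together with the compound at 100, 40, 8, 1.6 or 0.32 μM. Cytopathicity was read at the point of full CPE in infected, untreated control wells.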

Felid alphaherpesvirus 1 = assay: Antiviral activity against Feline herpesvirus infected in feline CRFK cells assessed as inhibition of virus-induced cytopathic effect at 0.32 to 100 uM; format: functional, organism-based; summary of the method: as §2
Feline coronavirus = assay: Antiviral activity against Feline coronavirus infected in feline CRFK cells assessed as inhibition of virus-induced cytopathic effect at 0.32 to 100 uM; format: functional, organism-based; summary of the method: as §2
Influenza A virus [10] = assay: Antiviral activity against Influenza A virus H1N1 infected in MDCK cells assessed as inhibition of virus-induced cytopathic effect at 0.32 to 100 uM; format: functional, organism-based
Summary of the method: (§5)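 Confluent MDCK monolayers were infected in the presence of the compound at 100, 40, 8, 1.6 and 0.32 μM. Viral cytopathicity was scored once it was complete in untreated infected control cultures.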

Influenza A virus [11] = assay: Antiviral activity against Influenza A virus H3N2 infected in MDCK cells assessed as inhibition of virus-induced cytopathic effect at 0.32 to 100 uM; format: functional, organism-based; summary of the method: as §5
Influenza B virus = assay: Antiviral activity against Influenza B virus infected in MDCK cells assessed as inhibition of virus-induced cytopathic effect at 0.32 to 100 uM; format: functional, organism-based; summary of the method: as §5
[12] = tested on: Human immunodeficiency virus 1; assay: Antiviral activity against HIV1 3B infected in human CEM cells assessed as inhibition of virus-induced CEM giant cell formation at 0.32 to 100 uM after 4 days; format: functional, organism-based; conditions: CCRF-CEM
Summary of the method: (§6)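 CEM cells (~3 × 10^5 cells/cm³) exposed to 100 CCID50/ml of virus and seeded into wells holding compound dilutions. Incubated 4 days at 37 °C, then giant cell formation examined microscopically.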

[13] = tested on: Human immunodeficiency virus 2; assay: Antiviral activity against HIV2 ROD infected in human CEM cells assessed as inhibition of virus-induced CEM giant cell formation at 0.32 to 100 uM after 4 days; format: functional, organism-based; conditions: ISOLATE ROD, CCRF-CEM; summary of the method: as §6
Glycine max = assay: Inhibition of soybean LOX assessed as conversion of sodium linoleate to 13- hydroperoxylinoleic acid at 100 uM
L1210 = assay: Cytostatic activity against mouse L1210 cells after 2 days by coulter counter analysis; format: functional, cell-based; conditions: L1210, 48 h; summary of the method: as §3

SMILES | Activity [1] | Activity [2] | inhibition [3] | inhibition [4] | inhibition (Coxsackievirus B4 [5]) | IC50 (CCRF-CEM) | IC50 (HCT-116) | IC50 (MCF7) | IC50 (NCI-H460) | inhibition (Human alphaherpesvirus 1) | inhibition (Human alphaherpesvirus 2) | inhibition (Vaccinia virus) | inhibition [6] | inhibition (Human respirovirus 3) | inhibition [7] | inhibition (Sindbis virus) | inhibition (Coxsackievirus B4 [8]) | inhibition (Punta Toro virus) | inhibition [9] | inhibition (Felid alphaherpesvirus 1) | further results
CC(Cc1ccc(O)c(O)c1)C(C)Cc1ccc(O)c(O)c1 (centres undefined) | 80% | 91% | – | – | – | – | – | – | – | – | – | – | – | – | – | – | – | – | – | – | –
Cc1c(C)c2c(c(C)c1O)CCC(C)(C(=O)O)O2 (centres undefined) | – | – | 63% | – | – | – | – | – | – | – | – | – | – | – | – | – | – | – | – | – | –
CC(C)Cc1ccc(C(C)C(=O)NNC(=O)NNC(=O)NOCc2ccccc2)cc1 (centres undefined) | 11% | 18% | 13% | inactive | inactive | 106 µM | 56 µM | 19 µM | 71 µM | inactive | inactive | inactive | inactive | inactive | inactive | inactive | inactive | inactive | inactive | inactive | IC50 (HeLa): 98 µM; inhibition (Feline coronavirus): inactive; inhibition (Influenza A virus [10]): inactive; inhibition (Influenza A virus [11]): inactive; inhibition (Influenza B virus): inactive; inhibition [12]: inactive; inhibition [13]: inactive; inhibition (Glycine max): inactive
CC(C(=O)NNC(=O)NNC(=O)NOCc1ccccc1)c1cccc(Oc2ccccc2)c1 (centres undefined) | 8% | 15% | 26% | inactive | inactive | 90 µM | 84 µM | 26 µM | > 100 µM | inactive | inactive | inactive | inactive | inactive | inactive | inactive | inactive | inactive | inactive | inactive | IC50 (L1210): 103 µM; inhibition (Feline coronavirus): inactive; inhibition (Influenza A virus [10]): inactive; inhibition (Influenza A virus [11]): inactive; inhibition (Influenza B virus): inactive; inhibition [12]: inactive; inhibition [13]: inactive; inhibition (Glycine max): inactive
